Test results as given in ChEMBL document CHEMBL1134370, “Pharmacophore analysis of the nuclear oxysterol receptor LXRalpha” (J Med Chem, 2001).

How the values were obtained:
[1] = target: T1, Oxysterols receptor LXR-alpha (Homo sapiens, UniProt Q13133); assay: Concentration required for half maximal activity was calculated in human nuclear oxysterol receptor liver X receptor-alpha in LiSA.
T1 sequence (Q13133 whole entry): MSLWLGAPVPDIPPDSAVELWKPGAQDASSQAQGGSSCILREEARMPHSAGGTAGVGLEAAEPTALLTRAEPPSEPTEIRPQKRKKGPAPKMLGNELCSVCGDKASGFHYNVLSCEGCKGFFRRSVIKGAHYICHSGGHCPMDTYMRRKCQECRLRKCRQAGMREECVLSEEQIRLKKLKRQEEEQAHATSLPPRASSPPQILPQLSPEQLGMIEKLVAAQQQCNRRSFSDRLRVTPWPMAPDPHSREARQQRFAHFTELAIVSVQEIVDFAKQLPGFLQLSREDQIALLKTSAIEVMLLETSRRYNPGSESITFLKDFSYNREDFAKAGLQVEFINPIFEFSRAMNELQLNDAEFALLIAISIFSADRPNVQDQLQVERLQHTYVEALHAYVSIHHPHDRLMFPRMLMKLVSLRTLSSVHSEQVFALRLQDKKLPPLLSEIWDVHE
Outline: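 Human LXRα ligand-binding domain (aa 183-447) with His tag, expressed in E. coli, purified and biotinylated. Protein and biotinylated SRC1 peptide (aa 675-699) were pre-bound to streptavidin-APC and streptavidin-europium. The final mix (10 nM each) was read by TR-FRET at 665 nm after 2-4 h at room temperature. Compounds 1 nM-100 µM; EC50 from half-maximal fluorescence, n = 3, standard error.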

[2] = target: T2, Oxysterols receptor LXR-alpha (Homo sapiens) (UniProt Q13133); assay: Tested for its ability to activate Liver X receptor-alpha expressed as Relative efficacy determined by maximal increase in relative fluorescence in LiSA
T2 sequence (whole entry): T1 sequence (Q13133 whole entry)
Outline: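 Human LXRα ligand-binding domain (aa 183-447) with a His tag, expressed in E. coli, biotinylated and coupled to streptavidin-allophycocyanin. A biotinylated SRC1 peptide (aa 675-699) was coupled to streptavidin-europium. Final concentrations: 10 nM protein and peptide in pH 7.5 MOPS buffer, compound 1 nM–100 µM. Incubated 2-4 h at room temperature; time-resolved FRET read at 665 nm. Efficacy is the maximal fluorescence increase relative to 24(S),25-epoxycholesterol.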

[3] = target: T2, Oxysterols receptor LXR-alpha (Homo sapiens); assay: Tested for its ability to activate Liver X receptor-alpha expressed as Relative efficacy determined by maximal increase in relative fluorescence in LiSA by 100 uM
Outline: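 TR-FRET ligand-sensing assay of SRC1 peptide recruitment to biotinylated human LXRα LBD (aa 183-447, E. coli), 10 nM each in MOPS/NaF buffer pH 7.5. Run at room temperature for 2-4 h, read at 665 nm. Relative efficacy is the maximal increase in relative fluorescence compared with 24(S),25-epoxycholesterol. Compounds tested up to 100 µM.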

[4] = target: T1, Oxysterols receptor LXR-alpha; assay: Binding affinity towards LXR alpha receptor was determined in a competition binding assay

In the case of CC(C)CCC[C@](C)(O)[C@H]1CC[C@H]2[C@@H]3CC=C4C[C@@H](O)CC[C@]4(C)[C@H]3CC[C@@]21C, the EC50 [1] is reported as 0.47 µM and the RE [2] is reported as 1.

Compound C[C@H](CC[C@H]1OC1(C)C)[C@H]1CC[C@H]2[C@@H]3CC=C4C[C@@H](O)CC[C@]4(C)[C@H]3CC[C@]12C has an EC50 [1] of 0.67 µM and an RE [2] of 1.

With C[C@@H](CO)CCC[C@@H](C)[C@H]1CC[C@H]2[C@@H]3CC=C4C[C@@H](O)CC[C@]4(C)[C@H]3CC[C@]12C the EC50 [1] was 0.25 µM and the RE [2] was 0.3.

For CC(C)CC[C@H](O)[C@@H](C)[C@H]1CC[C@H]2[C@@H]3CC=C4C[C@@H](O)CC[C@]4(C)[C@H]3CC[C@]12C, the RE [3] was less than 0.1 and the Ki [4] was 0.18 µM.

For CNC(=O)CC[C@@H](C)[C@H]1CC[C@H]2[C@@H]3CC=C4C[C@@H](O)CC[C@]4(C)[C@H]3CC[C@]12C, the EC50 [1] was 0.72 µM and the RE [2] was 0.55.

In the case of CC(C)C[C@H](O)C[C@@H](C)[C@H]1CC[C@H]2[C@@H]3CC=C4C[C@@H](O)CC[C@]4(C)[C@H]3CC[C@]12C, the EC50 [1] is reported as 5.9 µM and the RE [2] is reported as 0.7.

For CC(C)C(=O)NC[C@@H](C)[C@H]1CC[C@H]2[C@@H]3CC=C4C[C@@H](O)CC[C@]4(C)[C@H]3CC[C@]12C, the RE [2] was less than 0.1.

C[C@H](CCCC(C)(C)O)[C@H]1CC[C@H]2[C@@H]3CC=C4C[C@@H](O)CC[C@]4(C)[C@H]3CC[C@]12C was tested, and the EC50 [1] was 1.16 µM and the RE [2] was 0.35.

With C[C@H](CCC(=O)N(C)C)[C@H]1CC[C@H]2[C@@H]3CC=C4C[C@@H](O)CC[C@]4(C)[C@H]3CC[C@]12C the EC50 [1] was 0.17 µM and the RE [2] was 1.4.

Work on C[C@H](CC[C@@H]1OC1(C)C)[C@H]1CC[C@H]2[C@@H]3CC=C4C[C@@H](O)CC[C@]4(C)[C@H]3CC[C@]12C [24(S),25-EPOXYCHOLESTEROL] yielded an EC50 [1] of 0.46 µM and an RE [2] of 1.

Compound CC(C)C[C@@H](O)C[C@@H](C)[C@H]1CC[C@H]2[C@@H]3CC=C4C[C@@H](O)CC[C@]4(C)[C@H]3CC[C@]12C has an RE [2] of less than 0.1.

CC(C)[C@@H](O)CC[C@@H](C)[C@H]1CC[C@H]2[C@@H]3CC=C4C[C@@H](O)CC[C@]4(C)[C@H]3CC[C@]12C was tested, and the EC50 [1] was 0.13 µM and the RE [2] was 1.

For CC(C)CC[C@@H](O)[C@@H](C)[C@H]1CC[C@H]2[C@@H]3CC=C4C[C@@H](O)CC[C@]4(C)[C@H]3CC[C@]12C [22(R)-HYDROXYCHOLESTEROL], the EC50 [1] was 0.325 µM and the RE [2] was 0.85.

For C[C@H](CNC(=O)N(C)C)[C@H]1CC[C@H]2[C@@H]3CC=C4C[C@@H](O)CC[C@]4(C)[C@H]3CC[C@]12C, the RE [2] was less than 0.1.

In the case of C[C@H](C[C@@H](CO)C(C)(C)O)[C@H]1CC[C@H]2[C@@H]3CC=C4C[C@@H](O)CC[C@]4(C)[C@H]3CC[C@]12C, the RE [2] is reported as less than 0.1.

CC(C)[C@H](O)CC[C@@H](C)[C@H]1CC[C@H]2[C@@H]3CC=C4C[C@@H](O)CC[C@]4(C)[C@H]3CC[C@]12C was tested, and the EC50 [1] was 0.22 µM and the RE [2] was 0.85.

CC(C)CCC[C@@H](C)[C@H]1CC[C@H]2[C@@H]3CC=C4C[C@@H](O)CC[C@]4(C)[C@H]3CC[C@]12C showed an RE [2] of less than 0.1.

With CC(C)C(=O)CC[C@@H](C)[C@H]1CC[C@H]2[C@@H]3CC=C4C[C@@H](O)CC[C@]4(C)[C@H]3CC[C@]12C the EC50 [1] was 0.18 µM and the RE [2] was 1.3.

For C[C@H](CCC(=O)O)[C@H]1CC[C@H]2[C@@H]3CC=C4C[C@@H](O)CC[C@]4(C)[C@H]3CC[C@]12C, the EC50 [1] was 3 µM and the RE [2] was 0.2.

COC(=O)CC[C@@H](C)[C@H]1CC[C@H]2[C@@H]3CC=C4C[C@@H](O)CC[C@]4(C)[C@H]3CC[C@]12C gave an EC50 [1] of 0.105 µM and an RE [2] of 1.1.
